This is an account of results in ChEMBL document CHEMBL3045365, “Chemical composition and antifungal activity of Salvia macrochlamys and Salvia recognita essential oils” (2006).

The test system of experiment [1] is Colletotrichum fragariae. Put plainly: Antifungal activity against Colletotrichum fragariae assessed as growth inhibition at 4 uL in 2 mM acetone by direct bioautography. Format: functional. The method, boiled down:
(§1)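 Standards applied at 2 mM in 4 μL acetone onto silica TLC plates and tested by direct bioautography against each Colletotrichum species. Activity read as clear inhibitory zone size (mm), reported as mean ± SEM. Technical-grade fungicides at 2 mM in 2 μL EtOH served as internal standards. Runs repeated multiple times in dose- and non-dose-response formats.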

Experiment [2] relates to Colletotrichum acutatum. The experiment is described as follows: Antifungal activity against Colletotrichum acutatum assessed as growth inhibition at 4 uL in 2 mM acetone by direct bioautography. Format: functional. The method, boiled down: as §1
Experiment [3] relates to Colletotrichum gloeosporioides. The experiment is described as follows: Antifungal activity against Colletotrichum gloeosporioides assessed as growth inhibition at 4 uL in 2 mM acetone by direct bioautography. Format: functional. The gist of the method:
as §1

Experiment [4] has as its system Colletotrichum gloeosporioides. The experiment is described as follows: Antifungal activity against Colletotrichum gloeosporioides assessed as growth inhibition at 2 uL in 2 mM EtOH by direct bioautography.
Experiment [5] relates to Colletotrichum fragariae. Put plainly: Antifungal activity against Colletotrichum fragariae assessed as growth inhibition at 2 uL in 2 mM EtOH by direct bioautography.
The test system of experiment [6] is Colletotrichum acutatum. The experiment is described as follows: Antifungal activity against Colletotrichum acutatum assessed as growth inhibition at 2 uL in 2 mM EtOH by direct bioautography.

The structures appear in SMILES notation.

In the case of `CC1(C)[C@H]2CC[C@]1(C)[C@H](O)C2` [(-)-BORNEOL], the “inhibition zone (IZ)” value in experiment [1], in experiment [2] and in experiment [3] was 0 mm each time.
In the case of `CC1(C)[C@H]2CC[C@]1(C)C(=O)C2` [(-)-CAMPHOR], the “inhibition zone (IZ)” value in experiment [1], in experiment [2] and in experiment [3] was 0 mm each time.
Regarding `CO/C=C(/C(=O)OC)c1ccccc1Oc1cc(Oc2ccccc2C#N)ncn1` [AZOXYSTROBIN], the “inhibition zone (IZ)” value in experiment [4] is reported as 28.33 mm; in experiment [5] it was 19.33 mm; in experiment [6], 24.33 mm.
On to `CCCCNC(=O)n1c(NC(=O)OC)nc2ccccc21` [BENOMYL], for which the entries for the “inhibition zone (IZ)” value in experiment [4], in experiment [5] and in experiment [6] were 19.33 mm, 18.33 mm and 18 mm, respectively.
With `CC1(C)C2CCC1(C)C(O)C2` (stereo not drawn) [BORNEOL], the “inhibition zone (IZ)” value in experiment [1], in experiment [2] and in experiment [3] was 0 mm in each case.
As to `CC12CCC(CC1=O)C2(C)C` (stereo not drawn) [CAMPHOR], the “inhibition zone (IZ)” value in experiment [1], in experiment [2] and in experiment [3] was 0 mm in each case.
For the compound `O=C1C2CC=CCC2C(=O)N1SC(Cl)(Cl)Cl` (stereo not drawn) [CAPTAN], the “inhibition zone (IZ)” value was determined as 10.33 mm in experiment [4], 15 mm in experiment [5] and 14.67 mm in experiment [6].
Regarding `Cc1ccc(C(C)C)cc1O` [CARVACROL], the figures for the “inhibition zone (IZ)” value in experiment [1], in experiment [2] and in experiment [3] were 3.4 mm, 4.5 mm and 3.5 mm, respectively.
On to `Cc1cc(C2CC2)nc(Nc2ccccc2)n1` [CYPRODINIL], for which the results for the “inhibition zone (IZ)” value in experiment [4], in experiment [5] and in experiment [6] were 29.33 mm, 30.33 mm and 29.33 mm, respectively.
Turning to `CC12CCC(CC1)C(C)(C)O2` [EUCALYPTOL], the “inhibition zone (IZ)” value in experiment [1], in experiment [2] and in experiment [3] was 0 mm throughout.
Turning to `Cc1ccc(C(C)C)c(O)c1` [THYMOL], the “inhibition zone (IZ)” value in experiment [1], in experiment [2] and in experiment [3] was 0 mm in each case.
